Read-outs that look alike come from different tables or passages of the source.
Columns and labels:
DGKα = DGKα (Rattus norvegicus, UniProt P51556); test: Kinase assay with purified DGKα and PC:DAG:PS liposomes; type: biochemical; conditions: for Vmax (ATP): ATP-dependent activity; for Vmax (DAG): DAG-dependent activity; for Decrease of Vmax of purified DGKα: 0.5 mol% drug
Method in brief: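 Rat FLAG-DGKα was expressed in HeLa cells by adenovirus (72 h) and purified on FLAG M2 beads. Reactions contained buffer B (MOPS pH 7.5), 1 mM CaCl2, 1 mM DTT and 4.75 mM PC:PS:DAG liposomes (5 mol% DAG), with test compound built into the liposomes at 0.5 or 2.0 mol% or added from DMSO. Reactions with [γ32P]-ATP ran 15 min at 25°C. Km and Vmax came from Michaelis-Menten non-linear regression.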

DGKβ [1] = target: DGKβ (Rattus norvegicus, UniProt P49621); test: Kinase assay with HEK 293T cell homogenate over-expressing DGKβ; type: biochemical; conditions: 20 μM inhibitor, dioleoyl DAG liposomes
Method in brief: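 Reactions contained 5 μg homogenate, 2 mM liposomes (10 mol% dioleoyl DAG, 40 mol% PS, 50 mol% PC), buffer B, 1 mM DTT, 1 mM CaCl2 and [γ32P]-ATP, 20 min at 30°C. Test compound was added from DMSO. Organic-phase 32P was counted and expressed as percent of DMSO control after subtracting the GFP-lysate background.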

DGKδ = DGKδ (Homo sapiens, UniProt Q16760); test: Kinase assay with HEK 293T cell homogenate over-expressing DGKδ; type: biochemical; conditions: 20 μM inhibitor, dioleoyl DAG liposomes
Method in brief: (§1)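 Reactions without CaCl2 contained 5 μg homogenate, 2 mM liposomes (10 mol% dioleoyl DAG, 40 mol% PS, 50 mol% PC), buffer B, 1 mM DTT and [γ32P]-ATP, 20 min at 30°C. Test compound was added from DMSO. Extracted 32P-lipid was counted, GFP-lysate normalized, and expressed as percent of DMSO control.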

DGKι = DGKι (Homo sapiens, UniProt O75912); test: Kinase assay with HEK 293T cell homogenate over-expressing DGKι; type: biochemical
DGKθ = DGKθ (Homo sapiens, UniProt P52824); test: Kinase assay with HEK 293T cell homogenate over-expressing DGKθ; type: biochemical; conditions: 20 μM inhibitor, dioleoyl DAG liposomes
Method in brief: as §1

5-HT1A = target: T1, 5-HT1A (Homo sapiens, UniProt P08908); test: Radioligand competition binding assay
T1 sequence (P08908 1-422): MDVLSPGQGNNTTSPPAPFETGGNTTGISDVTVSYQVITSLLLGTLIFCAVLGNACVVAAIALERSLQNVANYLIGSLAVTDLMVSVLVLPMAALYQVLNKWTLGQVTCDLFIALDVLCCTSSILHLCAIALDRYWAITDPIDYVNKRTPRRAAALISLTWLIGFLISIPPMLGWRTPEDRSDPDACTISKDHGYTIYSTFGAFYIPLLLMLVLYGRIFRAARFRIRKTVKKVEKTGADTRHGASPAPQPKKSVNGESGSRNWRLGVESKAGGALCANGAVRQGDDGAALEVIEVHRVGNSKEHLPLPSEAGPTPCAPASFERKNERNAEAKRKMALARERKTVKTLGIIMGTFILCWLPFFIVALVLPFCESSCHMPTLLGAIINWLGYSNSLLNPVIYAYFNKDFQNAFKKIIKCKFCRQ

5-HT1B = 5-HT1B (Homo sapiens, UniProt P28222); test: Radioligand competition binding assay
Method in brief: (§2)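 Run by the NIMH PDSP as radioligand competition binding assays. The primary screen used 10 μM test compound and reported mean percent inhibition of radioligand binding (n=4); above 50% counted as significant. At those receptors, IC50 values came from non-linear regression of competition binding isotherms and were converted to Ki with the Cheng-Prusoff equation.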

5-HT2A = 5-HT2A (Homo sapiens, UniProt P28223); test: Radioligand competition binding assay
5-HT2B = 5-HT2B (Homo sapiens, UniProt P41595); test: Radioligand competition binding assay
5-HT2C = target: T2, 5-HT2C (Homo sapiens, UniProt P28335); test: Radioligand competition binding assay; conditions: read-out: Ki 5-HT2C; Cheng-Prusoff from best-fit IC50
T2 sequence (P28335 33-458): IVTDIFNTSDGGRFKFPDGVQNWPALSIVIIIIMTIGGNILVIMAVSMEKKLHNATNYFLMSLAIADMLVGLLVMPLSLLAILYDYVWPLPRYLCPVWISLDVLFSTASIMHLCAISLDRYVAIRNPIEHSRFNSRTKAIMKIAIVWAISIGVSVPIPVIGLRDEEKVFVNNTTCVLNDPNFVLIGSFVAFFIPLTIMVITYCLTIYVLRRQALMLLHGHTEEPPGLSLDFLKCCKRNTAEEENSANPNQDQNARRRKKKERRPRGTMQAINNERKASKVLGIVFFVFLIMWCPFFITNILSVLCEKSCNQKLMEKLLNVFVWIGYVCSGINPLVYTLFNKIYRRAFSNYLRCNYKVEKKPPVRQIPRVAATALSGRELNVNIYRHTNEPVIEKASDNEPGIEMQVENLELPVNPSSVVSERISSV

5-HT6 = 5-HT6 (Homo sapiens, UniProt P50406); test: Radioligand competition binding assay
Method in brief: as §2

PKC [2] = test: PKC activation: phosphorylation of PKC substrates by western blot in HeLa cells; type: cell-based, human; conditions: 40 μM, 30 min
Method in brief: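 HeLa cells were grown in DMEM with 5% FBS and treated 30 min with 4 or 40 μM test compound or 100 nM PMA, with or without 1 h pretreatment with 500 nM bisindolylmaleimide II. In separate runs, a 5-HT2AR agonist (10 μM, 6 h) was given with or without 40 μM antagonist. Lysates (50 μg) were immunoblotted for phospho-(Ser) PKC substrates; four independent experiments were quantified.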

PKC [3] = test: PKC activation: phosphorylation of PKC substrates by western blot in U87 cells; type: cell-based, human; conditions: treatment for 30 min
Method in brief: (§3)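 Glioblastoma cells were treated 30 min with 4 or 40 μM test compound or 100 nM PMA, with or without 1 h pretreatment with 500 nM bisindolylmaleimide II. Cleared Triton lysates (50 μg) were run on 8.75% SDS-PAGE and probed with phospho-(Ser) PKC substrate antibody, detected by alkaline phosphatase chemiluminescence. Three independent experiments were quantified.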

PKC [4] = test: PKC activation: phosphorylation of PKC substrates by western blot in U251 cells; type: cell-based, human; conditions: treatment for 30 min
Method in brief: as §3

DGKβ [5] = conditions: 30 μM R59022; cited from earlier work

Sequence of DGKι (O75912 1-1065 isoform O75912-1): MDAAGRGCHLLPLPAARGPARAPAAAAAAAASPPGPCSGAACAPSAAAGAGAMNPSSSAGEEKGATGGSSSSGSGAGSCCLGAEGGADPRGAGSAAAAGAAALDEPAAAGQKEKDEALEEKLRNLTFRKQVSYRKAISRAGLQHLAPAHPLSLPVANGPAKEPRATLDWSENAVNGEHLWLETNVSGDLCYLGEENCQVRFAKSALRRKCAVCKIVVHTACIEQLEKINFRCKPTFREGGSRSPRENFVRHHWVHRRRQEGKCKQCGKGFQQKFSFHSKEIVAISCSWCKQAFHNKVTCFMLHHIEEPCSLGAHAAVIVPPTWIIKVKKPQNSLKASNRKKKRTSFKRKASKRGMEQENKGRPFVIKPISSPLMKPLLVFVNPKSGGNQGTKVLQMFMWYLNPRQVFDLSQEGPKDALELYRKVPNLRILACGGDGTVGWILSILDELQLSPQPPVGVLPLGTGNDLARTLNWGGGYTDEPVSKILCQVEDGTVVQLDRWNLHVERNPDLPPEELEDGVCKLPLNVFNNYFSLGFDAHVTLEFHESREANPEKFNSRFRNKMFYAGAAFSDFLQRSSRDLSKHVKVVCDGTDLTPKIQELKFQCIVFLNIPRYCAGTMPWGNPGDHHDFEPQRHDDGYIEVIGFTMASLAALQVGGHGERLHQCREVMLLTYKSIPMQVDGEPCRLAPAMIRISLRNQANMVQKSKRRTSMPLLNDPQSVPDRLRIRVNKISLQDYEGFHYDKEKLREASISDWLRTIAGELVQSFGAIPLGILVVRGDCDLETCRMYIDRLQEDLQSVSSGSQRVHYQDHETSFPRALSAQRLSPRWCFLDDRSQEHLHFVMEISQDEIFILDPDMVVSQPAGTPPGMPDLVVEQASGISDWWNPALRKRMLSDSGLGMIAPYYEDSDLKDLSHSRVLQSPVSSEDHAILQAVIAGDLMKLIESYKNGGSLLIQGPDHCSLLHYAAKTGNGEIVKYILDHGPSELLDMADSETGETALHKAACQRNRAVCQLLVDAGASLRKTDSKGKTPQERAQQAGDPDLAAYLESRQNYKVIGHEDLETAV
Sequence of DGKα (P51556 whole entry): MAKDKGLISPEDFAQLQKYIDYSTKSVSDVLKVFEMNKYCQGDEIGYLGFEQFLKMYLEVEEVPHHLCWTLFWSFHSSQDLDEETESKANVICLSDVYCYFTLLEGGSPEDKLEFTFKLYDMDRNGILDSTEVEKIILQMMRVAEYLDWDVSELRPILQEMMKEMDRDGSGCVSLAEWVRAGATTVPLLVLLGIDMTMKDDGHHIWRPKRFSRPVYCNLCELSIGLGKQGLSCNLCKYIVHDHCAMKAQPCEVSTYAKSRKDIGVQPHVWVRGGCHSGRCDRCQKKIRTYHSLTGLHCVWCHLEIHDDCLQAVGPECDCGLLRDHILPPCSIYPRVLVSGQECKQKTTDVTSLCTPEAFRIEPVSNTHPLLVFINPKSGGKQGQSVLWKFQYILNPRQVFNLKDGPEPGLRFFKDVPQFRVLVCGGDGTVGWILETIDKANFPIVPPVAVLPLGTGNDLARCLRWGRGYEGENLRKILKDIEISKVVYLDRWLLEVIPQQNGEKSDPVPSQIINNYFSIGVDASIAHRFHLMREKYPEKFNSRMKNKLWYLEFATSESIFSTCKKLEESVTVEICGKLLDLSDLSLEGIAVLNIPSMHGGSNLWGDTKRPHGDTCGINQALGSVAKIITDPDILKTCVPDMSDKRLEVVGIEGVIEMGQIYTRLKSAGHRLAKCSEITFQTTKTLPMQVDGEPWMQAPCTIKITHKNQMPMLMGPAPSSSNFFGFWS
Sequence of 5-HT2B (P41595 whole entry, species assumed): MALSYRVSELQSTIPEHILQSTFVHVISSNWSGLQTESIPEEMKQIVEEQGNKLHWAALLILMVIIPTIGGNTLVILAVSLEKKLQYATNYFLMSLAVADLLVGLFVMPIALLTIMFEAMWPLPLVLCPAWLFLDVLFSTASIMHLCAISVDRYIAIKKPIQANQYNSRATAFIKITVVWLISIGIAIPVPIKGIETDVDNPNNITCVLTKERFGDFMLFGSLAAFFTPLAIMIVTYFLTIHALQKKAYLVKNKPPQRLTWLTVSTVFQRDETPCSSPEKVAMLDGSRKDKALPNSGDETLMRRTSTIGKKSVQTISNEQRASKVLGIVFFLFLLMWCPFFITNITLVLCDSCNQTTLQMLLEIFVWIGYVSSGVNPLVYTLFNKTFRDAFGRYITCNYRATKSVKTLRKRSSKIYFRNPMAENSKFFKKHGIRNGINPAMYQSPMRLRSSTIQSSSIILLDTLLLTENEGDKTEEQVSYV
Sequence of 5-HT1B (P28222 whole entry, species assumed): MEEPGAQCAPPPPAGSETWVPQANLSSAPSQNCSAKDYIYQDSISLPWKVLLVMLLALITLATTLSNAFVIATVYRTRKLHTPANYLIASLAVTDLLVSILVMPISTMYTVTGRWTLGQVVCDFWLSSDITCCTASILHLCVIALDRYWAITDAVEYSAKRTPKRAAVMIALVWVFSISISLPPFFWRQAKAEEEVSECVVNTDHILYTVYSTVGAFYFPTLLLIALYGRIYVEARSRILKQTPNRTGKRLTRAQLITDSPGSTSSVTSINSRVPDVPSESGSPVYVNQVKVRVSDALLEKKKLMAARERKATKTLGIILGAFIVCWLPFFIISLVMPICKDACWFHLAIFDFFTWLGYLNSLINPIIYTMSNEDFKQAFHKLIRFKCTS
Sequence of 5-HT2A (P28223 whole entry, species assumed): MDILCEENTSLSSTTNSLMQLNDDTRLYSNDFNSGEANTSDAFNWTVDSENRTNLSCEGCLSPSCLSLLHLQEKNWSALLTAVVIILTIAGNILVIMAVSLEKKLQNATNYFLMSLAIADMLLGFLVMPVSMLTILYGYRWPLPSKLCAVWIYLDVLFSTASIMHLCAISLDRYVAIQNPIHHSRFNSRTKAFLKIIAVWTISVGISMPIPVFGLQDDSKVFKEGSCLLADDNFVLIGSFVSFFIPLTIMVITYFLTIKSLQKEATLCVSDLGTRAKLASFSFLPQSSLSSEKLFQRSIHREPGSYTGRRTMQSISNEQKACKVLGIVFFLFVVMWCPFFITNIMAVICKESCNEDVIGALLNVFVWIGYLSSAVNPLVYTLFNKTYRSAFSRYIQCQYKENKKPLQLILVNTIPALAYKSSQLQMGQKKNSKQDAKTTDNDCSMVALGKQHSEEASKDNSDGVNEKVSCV
Sequence of 5-HT6 (P50406 whole entry, species assumed): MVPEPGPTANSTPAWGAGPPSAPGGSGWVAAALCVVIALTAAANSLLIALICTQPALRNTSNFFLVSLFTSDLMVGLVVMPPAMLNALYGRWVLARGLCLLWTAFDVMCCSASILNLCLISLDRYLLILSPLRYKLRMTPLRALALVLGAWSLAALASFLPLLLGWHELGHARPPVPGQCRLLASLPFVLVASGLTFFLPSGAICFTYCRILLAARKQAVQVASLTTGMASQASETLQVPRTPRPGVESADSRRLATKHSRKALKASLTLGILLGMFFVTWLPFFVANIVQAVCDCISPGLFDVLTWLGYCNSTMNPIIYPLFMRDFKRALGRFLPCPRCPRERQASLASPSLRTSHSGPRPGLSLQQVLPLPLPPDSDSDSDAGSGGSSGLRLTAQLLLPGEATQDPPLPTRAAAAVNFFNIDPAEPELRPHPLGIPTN
Sequence of DGKδ (Q16760 1-1170 isoform Q16760-2): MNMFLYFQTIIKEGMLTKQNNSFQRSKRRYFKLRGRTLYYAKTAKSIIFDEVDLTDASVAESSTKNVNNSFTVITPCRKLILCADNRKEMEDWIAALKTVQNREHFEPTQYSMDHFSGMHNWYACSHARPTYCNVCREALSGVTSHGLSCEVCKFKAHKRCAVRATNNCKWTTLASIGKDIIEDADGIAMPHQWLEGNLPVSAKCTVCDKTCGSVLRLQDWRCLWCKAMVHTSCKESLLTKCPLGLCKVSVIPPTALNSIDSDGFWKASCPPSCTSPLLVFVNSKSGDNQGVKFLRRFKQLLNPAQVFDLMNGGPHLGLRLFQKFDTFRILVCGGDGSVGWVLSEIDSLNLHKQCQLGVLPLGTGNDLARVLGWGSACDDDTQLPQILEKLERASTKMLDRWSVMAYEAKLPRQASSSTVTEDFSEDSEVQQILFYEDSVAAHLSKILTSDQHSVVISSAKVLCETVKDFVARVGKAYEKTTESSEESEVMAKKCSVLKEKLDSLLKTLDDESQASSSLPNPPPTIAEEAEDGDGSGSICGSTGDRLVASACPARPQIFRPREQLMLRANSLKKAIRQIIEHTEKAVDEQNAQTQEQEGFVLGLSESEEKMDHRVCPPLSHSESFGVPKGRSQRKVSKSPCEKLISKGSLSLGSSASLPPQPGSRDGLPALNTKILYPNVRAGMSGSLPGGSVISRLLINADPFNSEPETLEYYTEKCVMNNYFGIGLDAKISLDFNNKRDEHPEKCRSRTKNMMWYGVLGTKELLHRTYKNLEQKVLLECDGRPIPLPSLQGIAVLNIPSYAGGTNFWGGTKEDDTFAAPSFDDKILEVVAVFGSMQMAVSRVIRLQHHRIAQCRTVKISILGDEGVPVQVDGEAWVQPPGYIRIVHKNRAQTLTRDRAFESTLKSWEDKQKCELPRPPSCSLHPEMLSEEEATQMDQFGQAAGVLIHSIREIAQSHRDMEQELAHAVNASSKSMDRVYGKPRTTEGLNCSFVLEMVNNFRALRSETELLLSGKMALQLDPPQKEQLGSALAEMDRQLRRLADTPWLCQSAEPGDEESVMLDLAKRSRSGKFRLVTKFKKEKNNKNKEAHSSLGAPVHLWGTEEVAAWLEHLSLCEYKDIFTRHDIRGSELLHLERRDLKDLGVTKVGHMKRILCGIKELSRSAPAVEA

Cc1nc2sccn2c(=O)c1CCN1CCC(=C(c2ccccc2)c2ccc(F)cc2)CC1 [R59022]
Vmax (ATP) (DGKα; 0.5 mol% drug in liposomes, 5 mol% DAG): 32 ± 1 nmol/min/mg
Vmax (DAG) (DGKα; 0.5 mol% drug in liposomes, 1 mM ATP): 22 ± 1 nmol/min/mg
Decrease of Vmax of purified DGKα (DGKα; in the context of ATP): 25%
Decrease of Vmax of purified DGKα (DGKα; in the context of DAG): 40%
Vmax (ATP) (DGKα; 2.0 mol% drug in liposomes, 5 mol% DAG): 20 ± 1 ^† nmol/min/mg
Vmax (DAG) (DGKα; 2.0 mol% drug in liposomes, 1 mM ATP): 16 ± 1.5 nmol/min/mg
Km (DGKα; read-out: Km^app (ATP), 0.5 mol% drug in liposomes, 5 mol% DAG): 50 ± 10 µM
Km (DGKα; read-out: Km^app (ATP), 2.0 mol% drug in liposomes, 5 mol% DAG): 30 ± 10 µM
Km (DGKα; read-out: Km^app (DAG), 0.5 mol% drug in liposomes, 1 mM ATP): 110 ± 20 µM
Km (DGKα; read-out: Km^app (DAG), 2.0 mol% drug in liposomes, 1 mM ATP): 100 ± 20 µM
Activity of DGKβ, percent of control (DGKβ [1]): not detectably inhibited
Activity of DGKδ, percent of control (DGKδ): not detectably inhibited
Activity of DGKι, percent of control (DGKι; 20 μM inhibitor, dioleoyl DAG liposomes, cell homogenate): not detectably inhibited
IC50 for DGKι relative to IC50 for DGKα (DGKι; fold higher than IC50 for DGKα): 2–3 fold
IC50 (DGKι; read-out: IC50 for DGKι, cell homogenate, 1 mM ATP, 10 mol% DAG): ~60000 nM
Activity of DGKθ, percent of control (DGKθ): not detectably inhibited
Percent Inhibition of Binding 5-HT1A (5-HT1A; 10 μM test compound, n=4): 82.4%
Ki (5-HT1A; read-out: Ki 5-HT1A, Cheng-Prusoff from best-fit IC50): 410 nM
Percent Inhibition of Binding 5-HT1B (5-HT1B; 10 μM test compound, n=4): 83.5%
Ki (5-HT1B; read-out: Ki 5-HT1B, Cheng-Prusoff from best-fit IC50): 656 nM
Percent Inhibition of Binding 5-HT2A (5-HT2A; 10 μM test compound, n=4): 98.2%
Ki (5-HT2A; read-out: Ki 5-HT2A, Cheng-Prusoff from best-fit IC50): 2.2 nM
Percent Inhibition of Binding 5-HT2B (5-HT2B; 10 μM test compound, n=4): 100.5%
Ki (5-HT2B; read-out: Ki 5-HT2B, Cheng-Prusoff from best-fit IC50): 2.7 nM
Ki (5-HT2C): 0.8 nM
Percent Inhibition of Binding 5-HT6 (5-HT6; 10 μM test compound, n=4): 96.9%
Ki (5-HT6; read-out: Ki 5-HT6, Cheng-Prusoff from best-fit IC50): 55.3 nM
Increase in phosphorylation of PKC downstream targets (PKC [2]): about 2.5 fold
Activation of PKC (PKC [3]): activate PKC
Activation of PKC (PKC [4]): not in U251 cells
Inhibition of DGKβ (DGKβ [5]): did not inhibit
